Active and inactive are the calls of the source. No cut-off for these calls is given here.
How the values were obtained:
[1] = target: T1, Signal transducer and activator of transcription 3 (Homo sapiens, UniProt P40763); experiment: Binding affinity to SH2 domain of Stat3 by fluorescence polarization assay
Summary of the method: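 Recombinant Stat3, expressed and purified, tested against phosphopeptides and peptidomimetics in a fluorescence polarization competition assay. Affinity is reported as an inhibition constant (K_I).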

[2] = target: T1, Signal transducer and activator of transcription 3; experiment: Inhibition of SH2 domain of Stat3 constitutive phosphorylation at Tyr705 in human MDA-MB-468 cells after 2 hrs by Western blotting; type: cell-based
Summary of the method: (§1)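 MDA-MB-468 cells (4×10^5/well, DMEM 10% FCS, overnight) given prodrug from freshly made 10 mM DMSO stock for 2 h. Lysates in Hepes pH 7.4 Triton buffer with phosphatase/protease inhibitors; 12 μg protein on 8% SDS-PAGE, PVDF, probed for pStat3 Y705 by ECL, then stripped and reprobed for total Stat3.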

[3] = target: T1, Signal transducer and activator of transcription 3; experiment: Inhibition of SH2 domain of Stat3 constitutive phosphorylation at Tyr705 in human MDA-MB-468 cells at 0.1 uM after 2 hrs by Western blotting; type: cell-based; summary of the method: as §1
[4] = target: T1, Signal transducer and activator of transcription 3; experiment: Inhibition of SH2 domain of Stat3 constitutive phosphorylation at Tyr705 in human MDA-MB-468 cells at 0.5 uM after 2 hrs by Western blotting; type: cell-based; summary of the method: as §1

T1 sequence (P40763 whole entry, the tested form may be a part): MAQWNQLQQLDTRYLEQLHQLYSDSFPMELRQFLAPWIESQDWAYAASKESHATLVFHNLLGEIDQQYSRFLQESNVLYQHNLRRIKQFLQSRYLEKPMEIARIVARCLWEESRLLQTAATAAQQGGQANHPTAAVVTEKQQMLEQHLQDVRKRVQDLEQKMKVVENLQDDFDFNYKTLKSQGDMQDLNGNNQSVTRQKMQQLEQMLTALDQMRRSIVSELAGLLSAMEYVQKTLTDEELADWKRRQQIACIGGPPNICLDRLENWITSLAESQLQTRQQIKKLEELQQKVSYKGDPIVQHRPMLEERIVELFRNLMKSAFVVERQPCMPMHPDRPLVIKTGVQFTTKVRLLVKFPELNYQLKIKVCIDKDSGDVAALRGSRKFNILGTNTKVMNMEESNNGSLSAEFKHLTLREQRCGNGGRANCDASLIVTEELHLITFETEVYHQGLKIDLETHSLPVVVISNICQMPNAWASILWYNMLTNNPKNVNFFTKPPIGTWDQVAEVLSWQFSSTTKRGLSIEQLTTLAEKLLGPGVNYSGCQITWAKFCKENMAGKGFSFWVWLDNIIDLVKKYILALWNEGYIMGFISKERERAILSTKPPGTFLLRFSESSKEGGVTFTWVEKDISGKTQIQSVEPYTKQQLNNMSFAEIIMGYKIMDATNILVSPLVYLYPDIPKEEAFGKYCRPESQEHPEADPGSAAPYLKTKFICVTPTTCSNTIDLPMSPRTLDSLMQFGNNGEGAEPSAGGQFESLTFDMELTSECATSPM

Row | SMILES | Ki [1] | also measured
1 | C/C(=C\C(=O)N[C@H]1CCc2cccc3c2N(C1=O)[C@H](C(=O)N[C@H](C)CCC(N)=O)C3)c1ccc(OP(=O)(O)O)cc1 | 0.105 µM | –
2 | C/C(=C\C(=O)N[C@@H](CC(C)C)C(=O)N1C[C@H]2C[C@H]2[C@H]1C(=O)N[C@@H](CCC(N)=O)C(=O)NCc1ccccc1)c1ccc(OP(=O)(O)O)cc1 | 0.043 µM | –
3 | C/C(=C\C(=O)N[C@H]1CCc2cccc3c2N(C1=O)[C@H](C(=O)NCCNC(N)=O)C3)c1ccc(OP(=O)(O)O)cc1 | 0.386 µM | –
4 | CCCC[C@H](NC(=O)/C=C(\C)c1ccc(OP(=O)(O)O)cc1)C(=O)N1C[C@H]2C[C@H]2[C@H]1C(=O)NCCOC(N)=O | 0.114 µM | –
5 | C/C(=C\C(=O)N[C@H]1CCc2cccc3c2N(C1=O)[C@H](C(=O)N[C@@H](CCC(N)=O)C(=O)NCc1ccccc1)C3)c1ccc(C(F)(F)P(=O)(OCOC(=O)C(C)(C)C)OCOC(=O)C(C)(C)C)cc1 | – | inhibition [2]: Dose-dependent effect
6 | C/C(=C\C(=O)N[C@H]1CCc2cccc3c2N(C1=O)[C@H](C(=O)NCCOC(N)=O)C3)c1ccc(OP(=O)(O)O)cc1 | 0.188 µM | –
7 | C[C@H](CCC(N)=O)NC(=O)[C@@H]1Cc2cccc3c2N1C(=O)[C@@H](NC(=O)/C=C/c1ccc(C(F)(F)P(=O)(OCOC(=O)C(C)(C)C)OCOC(=O)C(C)(C)C)cc1)CC3 | – | inhibition [3]: Active; inhibition [4]: Active
8 | CCCC[C@H](NC(=O)/C=C/c1ccc(OP(=O)(O)O)cc1)C(=O)N1C[C@H]2C[C@H]2[C@H]1C(=O)N[C@@H](CCC(N)=O)C(=O)NCc1ccccc1 | 0.048 µM | –
9 | C/C(=C\C(=O)N[C@@H](CC(C)C)C(=O)N1C[C@H]2C[C@H]2[C@H]1C(=O)NCCOC(N)=O)c1ccc(OP(=O)(O)O)cc1 | 0.193 µM | –
10 | C/C(=C\C(=O)N[C@H]1CCc2cccc3c2N(C1=O)[C@H](C(=O)N[C@@H](CCC(N)=O)C(=O)NCc1ccccc1)C3)c1ccc(OP(=O)(O)O)cc1 | 0.057 µM | –
